# Data as given in ChEMBL document CHEMBL5154824, “Design and synthesis of multifunctional microtubule targeting agents endowed with dual pro-apoptotic and anti-autophagic efficacy” (Eur J Med Chem, 2022).
# The source made the active and inactive calls. No cut-off for these calls is given here.
# Legend:
# [1] = Induction of Pro-apoptosis in human HL-60 cells assessed as increase in apoptotic cells at 10 uM after 48 hrs by Annexin-V/PI-staining based flow cytometry; format: functional
# Emu-TCL1 = experiment: Induction of apoptosis in mouse Emu-TCL1 cells model of CLL assessed as mitochondrial membrane depolarization at 10 uM after 48 hrs by TMRM dye based flow cytometric analysis; format: functional, cell-based
# In short: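 Splenocytes from Eμ-TCL1 leukaemic mice were treated with 10 μM or DMSO vehicle for 48 h, then TMRM-loaded. Flow cytometry gave the percentage of TMRM-low cells as mean ± SD (n = 3).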
# NIH3T3 = experiment: Cytotoxicity against mouse NIH3T3 cells assessed as inhibition of cell growth measured after 24 hrs by neutral red uptake assay; format: functional, cell-based; settings: NIH3T3, 24 h
# In short: (§1)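 Neutral red uptake viability test. NIH3T3 fibroblasts or primary human oral epithelial cells were exposed to compound at 0.1 to 120 μM. EC50 was derived, with SD below 5%.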
# [2] = Induction of Pro-apoptosis in human HL-60 cells assessed as increase in apoptotic cells at 10 uM after 24 hrs by TMRM dye based flow cytometric analysis; format: functional
# [3] = Induction of Pro-apoptosis in human HL-60 cells assessed as increase in apoptotic cells at 25 uM after 24 hrs by TMRM dye based flow cytometric analysis; format: functional
# HeLa [4] = experiment: Cytotoxicity against human HeLa cells assessed as inhibition of cell growth measured after 48 hrs by MTT assay; format: functional, cell-based
# In short: (§2)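 MTT assay. Cells were exposed for 48 h to increasing concentrations of compound. Ovarian A2780 was paired with its P-gp-overexpressing A2780AD counterpart, and HeLa with HeLa β3, which overexpresses the tubulin β3 isotype. IC50 is the mean ± SD of three independent experiments.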
# Tubulin (Homo sapiens) = Tubulin (Homo sapiens) (UniProt P68371+Q9H4B7+P0DPH7+P68366+Q13509+Q71U36+P04350+Q3ZCM7+P07437+P68363+Q9BQE3+Q6PEY2+Q13885+Q9BVA1+Q9BUF5); experiment: Binding affinity to microtubule polymerization (unknown origin) assessed as formation of microtubule at 27.5 uM measured for 2 hrs by plate reader method; format: protein-complex assay
# In short: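 25 μM tubulin in GAB buffer with compound at 27.5 μM or DMSO vehicle; podophyllotoxin 27.5 μM as destabiliser control. Polymerisation started by raising temperature from 4 to 37 °C at time 0; microtubule formation followed as absorbance increase over time.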
# A549 = experiment: Cytotoxicity against human A549 cells assessed as inhibition of cell growth measured after 48 hrs by MTT assay; format: functional, cell-based; settings: A549, 48 h
# A2780 [5] = experiment: Cytotoxicity against human A2780 cells assessed as inhibition of cell growth measured after 48 hrs by MTT assay; format: functional, cell-based; settings: A2780, 48 h; in short: as §2
# A2780 [6] = experiment: Cytotoxicity against human A2780AD cells assessed as inhibition of cell growth measured after 48 hrs by MTT assay; format: functional, cell-based; settings: A2780, 48 h; in short: as §2
# HeLa [7] = experiment: Cytotoxicity against human HeLa cells overexpressing tubulin beta3 assessed as inhibition of cell growth measured after 48 hrs by MTT assay; format: functional, cell-based; in short: as §2
# [8] = Ratio of IC50 for cytotoxicity against human […] assessed as inhibition of cell growth measured after 48 hrs to IC50 for cytotoxicity against human A2780 cells assessed as inhibition of cell growth measured after 48 hrs; format: functional
# In short: (§3)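 MTT assay: cells exposed to increasing compound concentrations for 48 h. Lines were A2780 and its P-gp-overexpressing A2780AD counterpart, and HeLa and HeLa β3 (tubulin β3-overexpressing). IC50 is the mean ± SD of three independent experiments. R/S is the IC50 in the resistant line divided by that in the parental line.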
# [9] = Ratio of IC50 for cytotoxicity against human HeLa cells overexpressing tubulin beta3 assessed as inhibition of cell growth measured after 48 hrs to IC50 for cytotoxicity against human HeLa cells assessed as inhibition of cell growth measured after 48 hrs; format: functional; in short: as §3
# SCC-4 [10] = experiment: Cytotoxicity against human SCC-4 cells assessed as reduction in cell viability measured after 48 hrs by alamar blue viability assay; format: functional, cell-based; settings: SCC-4, 48 h
# In short: (§4)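 Oral squamous carcinoma cells were exposed for 48 h to at least 8 increasing concentrations. Viability was read by AlamarBlue. IC50 is the concentration that halves viability, taken as the mean ± SD of at least three independent experiments.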
# Ca9-22 = experiment: Cytotoxicity against human Ca9-22 cells assessed as reduction in cell viability measured after 48 hrs by alamar blue viability assay; format: functional, cell-based; settings: Ca9-22, 48 h; in short: as §4
# [11] = Cytotoxicity against human TR146 cells assessed as reduction in cell viability measured after 48 hrs by alamar blue viability assay; format: functional, cell-based; settings: TR146, 48 h; in short: as §4
# SCC-4 [12] = experiment: Induction of apoptosis in human SCC-4 cells assessed as increase in apoptotic cells at 0.5 uM after 48 hrs by Annexin V-FITC/PI staining based flow cytometry method; format: functional, cell-based
# In short: (§5)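 SCC4 cells were treated at 0.5 or 2 μM for 48 h, then stained with Annexin V/PI and analysed by flow cytometry. Data are mean ± SEM of three independent experiments, with an unpaired one-tailed t-test versus vehicle.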
# SCC-4 [13] = experiment: Induction of apoptosis in human SCC-4 cells assessed as increase in apoptotic cells at 2 uM after 48 hrs by Annexin V-FITC/PI staining based flow cytometry method; format: functional, cell-based; in short: as §5
# KYSE-520 cell line [14] = experiment: Cytotoxicity against human KYSE520 cells assessed as inhibition of cell growth measured after 72 hrs by alamar blue viability assay; format: functional, cell-based; settings: KYSE-520, 72 h
# In short: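 KYSE-520 oesophageal cells were exposed to at least 8 increasing concentrations for 48 h or 72 h. Viability was read out to give IC50, as the mean ± SD of at least three independent experiments.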
# OE33 = experiment: Cytotoxicity against human OE33 cells assessed as inhibition of cell growth measured after 72 hrs by MTT assay; format: functional, cell-based; settings: OE33, 72 h
# In short: (§6)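 Oesophageal adenocarcinoma lines were exposed to at least 8 increasing concentrations for 72 h. Viability was measured by MTT. IC50 is the mean ± SD of at least three independent experiments.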
# KYSE-520 cell line [15] = experiment: Induction of apoptosis in human KYSE520 cells assessed as increase in apoptotic cells at 3 to 10 uM after 72 hrs by Annexin V-FITC/PI staining based flow cytometry method; format: functional, cell-based; settings: dose 3-10 µM
# In short: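 KYSE-520 cells were treated at 3 and 10 μM for 72 h, then analysed by flow cytometry after Annexin V/PI dual staining.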
# [16] = Cytotoxicity against human Primary oral epithelial cells assessed as inhibition of cell growth measured after 24 hrs by neutral red uptake assay; format: toxicity, cell-based; in short: as §1
# SCC-4 [17] = experiment: Induction of autophagy in human SCC-4 cells assessed as increase in LC3-II to LC3-I ratio at 10 uM incubated for 30 mins in presence of EBSS followed by compound addition and measured after 3 hrs by Western blot analysis; format: functional, cell-based
# In short: (§7)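 SCC4 cells were pre-incubated with or without EBSS for 30 min, then given 10 μM compound, with 10 μM chloroquine as reference, for 3 h. LC3-I/II was assessed by Western blot with GAPDH loading control. The LC3-II/LC3-I ratio came from densitometry, as mean ± SEM of four experiments, with an unpaired one-tailed t-test.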
# SCC-4 [18] = experiment: Induction of autophagy in human SCC-4 cells assessed as increase in LC3-II to LC3-I ratio at 10 uM in absence of EBSS measured after 3 hrs by Western blot analysis; format: functional, cell-based; in short: as §7
# HL-60 [19] = experiment: Induction of autophagy in human HL-60 cells assessed as increase in LC3-II protein level at 10 uM measured up to 1 hr by Immunoblotting analysis; format: functional, cell-based
# HL-60 [20] = experiment: Induction of autophagy in human HL-60 cells assessed as increase in LC3-II protein level at 10 uM in presence of chloroquine […] by Immunoblotting analysis; format: functional, cell-based
# HL-60 [21] = experiment: Induction of autophagy in human HL-60 cells assessed as increase in p62 protein level at 10 uM […] by Immunoblotting analysis; format: functional, cell-based
# [22] = target: Nuclear factor NF-kappa-B complex (Homo sapiens) (UniProt Q00653+P19838+Q04206); experiment: Inhibition of NF-kappaB phosphorylation in human HL-60 cells at 10 uM measured after 2 hrs by Immunoblotting analysis; format: cell-based
# Nuclear factor NF-kappa-B complex (Homo sapiens), sequence (P19838 whole entry, looked up): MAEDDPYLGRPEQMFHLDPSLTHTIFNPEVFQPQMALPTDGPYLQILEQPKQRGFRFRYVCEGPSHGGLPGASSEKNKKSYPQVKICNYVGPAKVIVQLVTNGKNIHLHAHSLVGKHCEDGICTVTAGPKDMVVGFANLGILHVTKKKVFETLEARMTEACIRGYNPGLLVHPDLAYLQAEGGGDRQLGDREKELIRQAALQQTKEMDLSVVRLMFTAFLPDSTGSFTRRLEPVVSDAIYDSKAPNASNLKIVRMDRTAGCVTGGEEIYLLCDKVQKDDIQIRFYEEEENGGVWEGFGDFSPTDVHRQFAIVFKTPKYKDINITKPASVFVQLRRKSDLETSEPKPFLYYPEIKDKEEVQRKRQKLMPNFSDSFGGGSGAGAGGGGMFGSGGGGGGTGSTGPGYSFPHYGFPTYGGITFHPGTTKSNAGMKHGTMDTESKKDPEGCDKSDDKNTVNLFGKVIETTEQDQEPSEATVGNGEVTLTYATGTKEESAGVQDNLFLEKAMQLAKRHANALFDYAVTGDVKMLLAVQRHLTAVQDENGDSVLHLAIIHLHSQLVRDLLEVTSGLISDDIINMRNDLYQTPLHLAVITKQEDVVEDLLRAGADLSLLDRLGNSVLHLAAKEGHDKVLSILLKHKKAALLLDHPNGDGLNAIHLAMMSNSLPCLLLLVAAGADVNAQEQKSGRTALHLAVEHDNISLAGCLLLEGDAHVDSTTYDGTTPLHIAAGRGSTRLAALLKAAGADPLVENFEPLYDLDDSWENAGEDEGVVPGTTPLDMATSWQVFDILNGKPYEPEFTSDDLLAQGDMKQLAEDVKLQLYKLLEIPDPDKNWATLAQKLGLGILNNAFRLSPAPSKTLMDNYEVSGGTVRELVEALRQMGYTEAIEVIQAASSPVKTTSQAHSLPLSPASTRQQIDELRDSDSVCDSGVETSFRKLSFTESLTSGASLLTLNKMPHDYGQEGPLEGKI
# Nuclear factor NF-kappa-B complex (Homo sapiens), sequence (Q00653 whole entry, looked up): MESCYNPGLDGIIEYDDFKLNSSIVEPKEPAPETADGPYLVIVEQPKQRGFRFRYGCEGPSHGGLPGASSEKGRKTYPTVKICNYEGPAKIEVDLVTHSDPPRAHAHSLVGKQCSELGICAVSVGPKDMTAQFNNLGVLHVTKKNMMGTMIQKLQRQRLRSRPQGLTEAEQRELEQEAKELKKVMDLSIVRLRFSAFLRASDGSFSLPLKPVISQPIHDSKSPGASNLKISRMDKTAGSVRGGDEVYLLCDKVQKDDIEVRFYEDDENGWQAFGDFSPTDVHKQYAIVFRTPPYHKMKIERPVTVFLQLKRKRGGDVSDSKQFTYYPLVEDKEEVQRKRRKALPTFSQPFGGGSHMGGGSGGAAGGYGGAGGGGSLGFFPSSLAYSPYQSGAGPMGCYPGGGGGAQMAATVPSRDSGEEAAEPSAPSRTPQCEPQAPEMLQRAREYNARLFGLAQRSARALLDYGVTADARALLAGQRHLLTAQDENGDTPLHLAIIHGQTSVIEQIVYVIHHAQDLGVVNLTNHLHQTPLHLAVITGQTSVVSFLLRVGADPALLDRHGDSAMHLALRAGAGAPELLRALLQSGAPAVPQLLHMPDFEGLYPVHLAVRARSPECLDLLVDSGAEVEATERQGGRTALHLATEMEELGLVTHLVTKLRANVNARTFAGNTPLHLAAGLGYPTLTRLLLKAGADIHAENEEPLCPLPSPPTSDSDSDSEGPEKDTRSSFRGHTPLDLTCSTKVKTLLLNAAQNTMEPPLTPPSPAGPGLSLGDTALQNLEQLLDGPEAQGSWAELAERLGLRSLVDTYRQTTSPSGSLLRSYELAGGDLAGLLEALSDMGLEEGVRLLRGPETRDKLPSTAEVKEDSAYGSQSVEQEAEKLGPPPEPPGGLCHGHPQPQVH
# Nuclear factor NF-kappa-B complex (Homo sapiens), sequence (Q04206 whole entry, looked up): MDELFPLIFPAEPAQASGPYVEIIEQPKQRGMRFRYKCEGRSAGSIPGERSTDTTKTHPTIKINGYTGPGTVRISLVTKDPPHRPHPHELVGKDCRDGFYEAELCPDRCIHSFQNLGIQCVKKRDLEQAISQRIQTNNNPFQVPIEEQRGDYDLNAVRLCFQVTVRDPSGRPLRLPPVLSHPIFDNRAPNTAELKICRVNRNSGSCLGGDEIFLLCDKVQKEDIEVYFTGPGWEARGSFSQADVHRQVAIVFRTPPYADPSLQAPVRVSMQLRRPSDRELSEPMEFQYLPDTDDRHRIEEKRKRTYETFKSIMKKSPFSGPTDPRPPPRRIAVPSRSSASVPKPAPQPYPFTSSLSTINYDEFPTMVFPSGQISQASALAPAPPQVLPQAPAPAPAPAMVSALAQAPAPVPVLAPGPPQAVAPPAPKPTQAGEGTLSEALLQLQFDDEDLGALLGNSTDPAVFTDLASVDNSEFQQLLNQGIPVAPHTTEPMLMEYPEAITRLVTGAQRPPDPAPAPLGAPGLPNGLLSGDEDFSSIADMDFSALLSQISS
# In short: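 HL-60 cells were treated at 10 μM or with DMSO vehicle for 2 h. Phospho-NF-κB and phospho-Erk1/2 were immunoblotted and quantified by densitometry relative to β-tubulin. Data are mean ± SD (n = 2), analysed by one-way ANOVA.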
# OE19 = experiment: Cytotoxicity against human OE19 cells assessed as inhibition of cell growth measured after 72 hrs by MTT assay; format: functional, cell-based; settings: OE19, 72 h; in short: as §6
# [23] = Cytotoxicity against human SKGT4 cells assessed as inhibition of cell growth measured after 72 hrs by MTT assay; format: functional, cell-based; settings: SKGT4, 72 h; in short: as §6
smiles,measurement,setting,value
CC(C)(C)OC(=O)N1CCC(C(=O)OC2=C(c3cccc4ncccc34)Oc3cc4ccccc4cc3-n3cccc32)CC1,Activity,[1],>=30%
same,Activity,Emu-TCL1,Active
same,EC50,NIH3T3,6000 nM
CC(=O)OC1=C(c2cccc3ccccc23)Oc2ccc(C)cc2-n2cccc21,Activity,[2],<30%
same,Activity,[3],>=50%
same,EC50,NIH3T3,300 nM
COc1cc([C@@H]2c3cc4c(cc3[C@H](O)[C@H]3COC(=O)[C@H]23)OCO4)cc(OC)c1OC [PODOFILOX],IC50,HeLa [4],17 nM
same,Activity,Tubulin (Homo sapiens),Active
same,IC50,A549,12 nM
same,IC50,A2780 [5],15 nM
same,IC50,A2780 [6],20 nM
same,IC50,HeLa [7],14 nM
same,Ratio IC50,[8],1.33
same,Ratio IC50,[9],0.82
CCN(CC)CCCC(C)NC(=O)OC1=C(c2cccc3ncccc23)Oc2cc3ccccc3cc2-n2cccc21 (racemic),Activity,[1],>=70%
same,IC50,HeLa [4],921 nM
same,Activity,Emu-TCL1,Active
same,IC50,SCC-4 [10],910 nM
same,IC50,Ca9-22,2000 nM
same,IC50,[11],1500 nM
same,Activity,SCC-4 [12],Active
same,Activity,SCC-4 [13],Active
same,IC50,KYSE-520 cell line [14],41900 nM
same,IC50,OE33,1380 nM
same,Activity,KYSE-520 cell line [15],Active
same,Activity,Tubulin (Homo sapiens),Active
same,EC50,NIH3T3,6000 nM
same,EC50 at 24 h,[16],45000 nM
same,IC50,A549,1380 nM
same,IC50,A2780 [5],1030 nM
same,IC50,A2780 [6],1210 nM
same,IC50,HeLa [7],661 nM
same,Ratio IC50,[8],1.18
same,Ratio IC50,[9],0.72
same,Activity,SCC-4 [17],Active
same,Activity,SCC-4 [18],Active
same,Activity,HL-60 [19],Active
same,Activity,HL-60 [20],Active
same,Activity,HL-60 [21],Active
same,inhibition,[22],Active
CCN(CC)C(=O)OC1=C(c2cccc3ccccc23)Oc2ccc(N3CCN(C)CC3)cc2-n2cccc21,Activity,[1],<30%
same,Activity,Emu-TCL1,Active
same,EC50,NIH3T3,5000 nM
CC(=O)OC1=C(c2cccc3ccccc23)Oc2cc3c(cc2-n2cccc21)OCO3,Activity,[2],>=50%
same,Activity,[3],>=50%
same,EC50,NIH3T3,150 nM
CC(=O)OC1=C(c2cccc3ncccc23)Oc2cc3ccccc3cc2-n2cccc21,Activity,[1],>=70%
same,Activity,Emu-TCL1,Active
same,IC50,KYSE-520 cell line [14],138000 nM
same,IC50,OE33,320 nM
same,IC50,OE19,730 nM
same,IC50,[23],510 nM
same,Activity,KYSE-520 cell line [15],Active
same,Activity,SCC-4 [17],Active
same,Activity,SCC-4 [18],Active
same,Activity,HL-60 [19],Active
same,Activity,HL-60 [20],Active
same,Activity,HL-60 [21],Active
same,inhibition,[22],Active
O=C(OC1=C(c2cccc3ncccc23)Oc2cc3ccccc3cc2-n2cccc21)c1cccnc1,Activity,[1],>=70%
same,Activity,Emu-TCL1,Active
same,EC50,NIH3T3,6000 nM
same,Activity,HL-60 [19],Active
same,Activity,HL-60 [20],Active
same,Activity,HL-60 [21],Active
CN(C)C(=O)OC1=C(c2cccc3ccccc23)Oc2ccc(Cl)cc2-n2cccc21,Activity,[2],>=50%
same,Activity,[3],>=50%
CN(C)C(=O)OC1=C(c2cccc3ccccc23)Oc2ccccc2-n2cccc21,Activity,[1],>=70%
same,IC50,SCC-4 [10],160 nM
same,IC50,Ca9-22,170 nM
CC(=O)OC1=C(c2cccc3ccccc23)Oc2cc3ccccc3cc2-n2cccc21,Activity,[1],>=70%
same,Activity,[2],>=50%
same,Activity,Emu-TCL1,Active
same,Activity,HL-60 [19],Active
same,Activity,HL-60 [20],Active
same,Activity,HL-60 [21],Active
same,inhibition,[22],Active
CC(=O)OC1=C(c2cccc3ccccc23)Oc2ccc(N3CCN(C)CC3)cc2-n2cccc21,Activity,[1],<30%
same,Activity,Emu-TCL1,Active
same,EC50,NIH3T3,45000 nM
CC(=O)OC1=C(c2cccc3ccccc23)Oc2cc3c(cc2-n2cccc21)OCCO3,Activity,[2],>=50%
same,Activity,[3],>=50%
same,EC50,NIH3T3,100 nM
CCN(CC)CCCC(C)Nc1ccnc2cc(Cl)ccc12 (stereo unspecified),Activity,SCC-4 [17],Active
same,Activity,SCC-4 [18],Active
CC(=O)OC1=C(c2cccc3cccnc23)Oc2cc3ccccc3cc2-n2cccc21,Activity,[1],>=70%
same,IC50,SCC-4 [10],130 nM
same,Activity,SCC-4 [12],Active
same,Activity,SCC-4 [13],Active
same,Activity,SCC-4 [17],Active
same,Activity,SCC-4 [18],Active
